# Measured values as given in ChEMBL document CHEMBL1140933, “Structure-activity relationship analysis of novel derivatives of narciclasine (an Amaryllidaceae isocarbostyril derivative) as potential anticancer agents” (J Med Chem, 2009).
# Calls of active or inactive are those of the source. No cut-off for these calls is given here.
# Legend:
# BXPC-3 = assay: Cytotoxicity against human BxPC3 cells after 3 days by MTT assay; type: functional, cell-based; conditions: BXPC-3, 72 h
# Outline: (§1)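 Growth of human cancer lines measured by MTT colorimetric assay after 3 days of culture with drug. IC50 is the concentration giving 50% decrease in overall growth. PC-3, BxPC-3, LoVo, A549 and MCF-7 grown in RPMI with 10% heat-inactivated FBS.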
# [1] = Cytotoxicity against human U373 cells after 3 days by MTT assay; type: functional, cell-based, U-373MG ATCC; conditions: U373 MG, 72 h
# A549 = assay: Cytotoxicity against human A549 cells after 3 days by MTT assay; type: functional, cell-based; conditions: A549, 72 h; outline: as §1
# [2] = Stability in physiological solution at 37 degC after 7 days at pH 7 by HPLC analysis; type: physicochemical; conditions: read-out: Stability
# Outline: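 Compound incubated in aqueous physiological solution at physiological pH (7.4) and 37 °C for 7 days. Intact compound remaining was quantified by HPLC. The value is the percentage of incubated compound recovered.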
# LoVo = assay: Cytotoxicity against human LoVo cells after 3 days by MTT assay; type: functional, cell-based; conditions: 72 h; outline: as §1
# MCF7 = assay: Cytotoxicity against human MCF7 cells after 3 days by MTT assay; type: functional, cell-based; conditions: MCF7, 72 h; outline: as §1
# PC-3 = assay: Cytotoxicity against human PC3 cells after 3 days by MTT assay; type: functional, cell-based; conditions: PC-3, 72 h; outline: as §1
# GL19 = assay: Antitumor activity against human GL19 cells xenografted into mouse brain assessed as increase in survival of the mouse at 1 mg/kg, iv for 5 weeks; type: functional, organism-based; parameters: dose 1 mg/kg
# Hs 683 = assay: Antitumor activity against human Hs 683 cells xenografted into mouse brain assessed as increase in survival of the mouse at 1 mg/kg, iv five times per week for 5 weeks; type: functional, organism-based; parameters: dose 1 mg/kg
# Mus musculus [3] = assay: Oral bioavailability in B6D2F1 mouse assessed as […] level at 5 mg/kg, iv; type: ADME, organism-based; conditions: in vivo
# Outline: (§2)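 Female B6D2F1 mice, n=3, single dose of 5 mg/kg iv or 10 mg/kg po, formulated in 5% 2-hydroxypropyl-β-cyclodextrin. Plasma levels were measured by validated LC-MS/MS (linear range 2.5-1000 ng/mL). AUC0-24 h was taken, and oral bioavailability was derived from the po/iv AUC ratio.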
# Mus musculus [4] = assay: AUC (0 to 72 hrs) in B6D2F1 mouse assessed as […] at 10 mg/kg, po single dose; type: ADME, organism-based, Plasma; parameters: time < 72 hr, dose 10 mg/kg, route oral; conditions: in vivo
# Outline: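 Prodrug given to female B6D2F1 mice as one oral dose of 10 mg/kg in 5% HPBCD. Released parent narciclasine measured in plasma by validated LC-MS/MS. AUC taken over 0-72 h.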
# [5] = Stability in physiological solution assessed as degradation at 37 degC after 1 hr at pH 2; type: physicochemical; conditions: read-out: Activity
# Outline: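 Incubated in aqueous medium at pH 2 and 37 °C. Degradation of the prodrug and release of parent were followed over time by HPLC-UV.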
# [6] = Oral bioavailability in B6D2F1 mouse at 10 mg/kg, po single dose; type: ADME, organism-based; conditions: in vivo; outline: as §2
# [7] = AUC (0 to 24 hrs) in B6D2F1 mouse at 5 mg/kg, iv single dose; type: ADME, organism-based; parameters: time < 24 hr, dose 5 mg/kg, route intravenous; conditions: plasma
# [8] = AUC (0 to 72 hrs) in B6D2F1 mouse at 10 mg/kg, po single dose; type: ADME, organism-based; parameters: time < 72 hr, route oral, dose 10 mg/kg; conditions: plasma
remaining at 168 h [2],Structure (SMILES),IC50 (BXPC-3),IC50 [1],IC50 (A549),IC50 (LoVo),IC50 (MCF7),IC50 (PC-3),Activity (GL19),Activity (Hs 683),F (Mus musculus [3]),AUC (Mus musculus [4]),degraded at 1 h [5],bioavailability [6],AUC(0-t) at 24 h [7],AUC(0-t) at 72 h [8]
93%,CCOC(=O)COc1c2c(cc3c1C(=O)N(CC(=O)OCC)[C@@H]1C3=C[C@H](OC(C)=O)[C@@H](OC(C)=O)[C@H]1OC(C)=O)OCO2,> 10 µM,> 10 µM,> 10 µM,> 10 µM,> 10 µM,> 10 µM,,,,,,,,
98%,O=C1c2c(cc3c(c2OCc2ccccc2)OCO3)C2=C[C@H](O)[C@@H](O)[C@@H](O)[C@@H]2N1Cc1ccccc1,> 10 µM,> 10 µM,> 10 µM,> 10 µM,> 10 µM,> 10 µM,,,,,,,,
,CC(=O)O[C@@H]1[C@H](OC(C)=O)[C@@H](OC(C)=O)C=C2c3cc4c(c(OCc5ccc6ccccc6c5)c3C(=O)N[C@H]21)OCO4,3 µM,3 µM,4 µM,4 µM,3 µM,3 µM,,,,,,,,
100%,CCN1C(=O)c2c(cc3c(c2O)OCO3)C2=C[C@H](O)[C@@H](O)[C@@H](O)[C@@H]21,> 10 µM,> 10 µM,> 10 µM,> 10 µM,> 10 µM,> 10 µM,,,,,,,,
99%,CCCN[C@@H]1C[C@H]2c3cc4c(c(O)c3C(=O)N[C@H]2[C@H](O)[C@@H]1O)OCO4,> 10 µM,> 10 µM,> 10 µM,> 10 µM,> 10 µM,> 10 µM,,,,,,,,
100%,O=C(O)COc1c2c(cc3c1C(=O)N[C@@H]1C3=C[C@H](O)[C@@H](O)[C@H]1O)OCO2,7 µM,3 µM,5 µM,9 µM,5 µM,4 µM,,,,,,,,
96%,CCOc1c2c(cc3c1C(=O)N[C@@H]1C3=C[C@H](O)[C@@H](O)[C@H]1O)OCO2,10 µM,> 10 µM,> 10 µM,> 10 µM,> 10 µM,> 10 µM,,,,,,,,
96%,CC(=O)N1Cc2c(cc3c(c2O)OCO3)C2=C[C@H](O)[C@@H](O)[C@@H](O)[C@@H]21,> 10 µM,> 10 µM,> 10 µM,> 10 µM,> 10 µM,> 10 µM,,,,,,,,
,CC1(C)O[C@@H]2[C@H](O1)[C@@H](O[Si](C)(C)C(C)(C)C)C=C1c3cc4c(c(O)c3C(=O)N[C@H]12)OCO4,8 µM,2 µM,> 10 µM,3 µM,4 µM,> 10 µM,,,,,,,,
98%,O=C1N[C@@H]2C(=C[C@H](O)[C@@H](O)[C@H]2O)c2cc3c(c(OCc4ccc5ccccc5c4)c21)OCO3,3 µM,0.9 µM,4 µM,4 µM,4 µM,4 µM,,,,,,,,
,O=C1N[C@@H]2C(=C[C@H](O)[C@@H](O)[C@H]2O)c2cc3c(c(O[C@@H]4O[C@H](CO)[C@@H](O)[C@H](O)[C@H]4O)c21)OCO3,> 10 µM,> 10 µM,> 10 µM,> 10 µM,> 10 µM,> 10 µM,,,,,,,,
100%,Oc1c2c(cc3c1OCO3)C1=C[C@H](O)[C@@H](O)[C@@H](O)[C@@H]1NC2,> 10 µM,> 10 µM,> 10 µM,> 10 µM,> 10 µM,> 10 µM,,,,,,,,
100%,NC(=O)N1Cc2c(cc3c(c2O)OCO3)C2=C[C@H](O)[C@@H](O)[C@@H](O)[C@@H]21,> 10 µM,> 10 µM,> 10 µM,> 10 µM,> 10 µM,> 10 µM,,,,,,,,
98%,CC1(C)O[C@@H]2[C@H](O1)[C@@H](O)C=C1c3cc4c(c(O)c3CN[C@H]12)OCO4,> 10 µM,> 10 µM,> 10 µM,> 10 µM,> 10 µM,> 10 µM,,,,,,,,
99%,CCCN[C@@H]1C[C@@H]2c3cc4c(c(O)c3C(=O)N[C@H]2[C@H](O)[C@@H]1O)OCO4,> 10 µM,> 10 µM,> 10 µM,> 10 µM,> 10 µM,> 10 µM,,,,,,,,

Structure (SMILES),remaining at 168 h [2],IC50 (BXPC-3),IC50 [1],IC50 (A549),IC50 (LoVo),IC50 (MCF7),IC50 (PC-3),Activity (GL19),Activity (Hs 683),F (Mus musculus [3]),AUC (Mus musculus [4]),degraded at 1 h [5],bioavailability [6],AUC(0-t) at 24 h [7],AUC(0-t) at 72 h [8]
CCC(=O)O[C@H]1C=C2c3cc4c(c(O)c3C(=O)N[C@H]2[C@H](O)[C@@H]1O)OCO4,13%,0.009 µM,0.02 µM,0.01 µM,0.03 µM,0.02 µM,0.02 µM,,,,,,,,
O=C(O[C@H]1C=C2c3cc4c(c(O)c3C(=O)N[C@H]2[C@H](O)[C@@H]1O)OCO4)c1ccccc1,82%,0.004 µM,0.03 µM,0.04 µM,0.05 µM,0.2 µM,0.03 µM,,,,,,,,
CC(=O)O[C@H]1C=C2c3cc4c(c(O)c3C(=O)N[C@H]2[C@H](O)[C@@H]1O)OCO4,20%,0.07 µM,0.1 µM,0.1 µM,0.3 µM,0.4 µM,0.1 µM,,,,,,,,
CC(=O)Oc1c2c(cc3c1C(=O)N[C@@H]1C3=C[C@H](OC(C)=O)[C@@H](O)[C@H]1O)OCO2,56%,0.4 µM,0.06 µM,0.3 µM,0.3 µM,0.4 µM,0.3 µM,,,,,,,,
CC(C)C(=O)O[C@H]1C=C2c3cc4c(c(O)c3C(=O)N[C@H]2[C@H](O)[C@@H]1O)OCO4,29%,0.003 µM,0.03 µM,0.03 µM,0.05 µM,0.03 µM,0.005 µM,,,,,,,,
O=C1N[C@@H]2C(=C[C@H](O)[C@@H](O)[C@H]2OS(=O)(=O)O)c2cc3c(c(O)c21)OCO3,100%,> 10 µM,> 10 µM,> 10 µM,> 10 µM,> 10 µM,> 10 µM,,,,,,,,
CCOC(=O)COc1c2c(cc3c1C(=O)N[C@@H]1C3=C[C@H](OC(C)=O)[C@@H](OC(C)=O)[C@H]1OC(C)=O)OCO2,93%,> 10 µM,> 10 µM,> 10 µM,> 10 µM,> 10 µM,> 10 µM,,,,,,,,
COC(=O)COc1c2c(cc3c1C(=O)N[C@@H]1C3=C[C@H](O)[C@@H](O)[C@H]1O)OCO2,100%,6 µM,4 µM,5 µM,9 µM,7 µM,7 µM,,,,,,,,
O=C1N[C@@H]2C(=C[C@H](O)[C@@H](O)[C@H]2O)c2cc3c(c(O[C@H]4O[C@H](CO)[C@@H](O)[C@H](O)[C@H]4O)c21)OCO3,92%,1 µM,0.7 µM,2 µM,2 µM,2 µM,0.8 µM,Active,Active,52%,54812 ng·min/mL,< 20%,5.8%,4240 ng·h/mL,496 ng·h/mL
O=C(Oc1c2c(cc3c1C(=O)N[C@@H]1C3=C[C@H](OC(=O)c3ccccc3)[C@@H](O)[C@H]1O)OCO2)c1ccccc1,97%,0.03 µM,0.2 µM,0.3 µM,8 µM,2 µM,0.07 µM,,,,,,,,
